Measurements taken from PubChem BioAssay AID1556 (The Scripps Research Institute Molecular Screening Center, 2009).
Out of some 290,000 compounds screened, about 1,300 (0.45%) were called active. The list comes from a sample in which actives are over-represented; it also holds similar structures and randomly drawn compounds. A number with no mark means an inactive call.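 How the source made its calls: active means inhibition above the mean plus 3 SD of all compounds in the same screening run (cut at about 4.5% in these data); inactive means the rest.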

These compounds were tested on metallo-beta-lactamase IMP-1 (Pseudomonas aeruginosa) (assay: inhibition of IMP-1 nitrocefin hydrolysis – biochemical, epi-absorbance readout, Pseudomonas aeruginosa enzyme, primary screen (AID 1556;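 further: 0% = IMP-1 with DMSO and 100% = DMSO wells lacking enzyme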)). Settings: purified IMP-1, nitrocefin hydrolysis, epi-absorbance fluorescence; at 5.6 µM; active compounds read high.
Summary of the method: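 Material – recombinant IMP-1 enzyme, purified · Amount – IMP-1 0.2 nM before substrate addition · Medium – HEPES buffer pH 7.1 with ZnSO4 and Brij 35 · Timing – 25 °C, 15 min preincubation, 25 min reaction · Measured by – plate fluorescence quenching by hydrolysis product, ex 480/em 530 nm · Read-out – percent enzyme inhibition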
With CCOc1ccc(-n2c(SCC(=O)Nc3ccc(OC)cc3)nc3sc4c(c3c2=O)CCN(C)C4)cc1 the inhibition was 7.22% (active). COc1ccc(/C=N/Nc2ccccc2C(=O)O)cc1 gave an inhibition of -1.08%. In the case of Cc1ccc(-n2ncc3c2CC(C)(C)CC3NC(=O)CCc2cnn(C)c2)cc1 (centres undefined), the inhibition is reported as -2.72%. N#Cc1cccc(CN2CCC(=O)N(CCO)CC2)c1 gave an inhibition of -1.5%. O=C(CNC(=O)c1ccccc1F)c1ccc(Br)cc1 gave an inhibition of -2.02%. Work on Cc1oc2c(F)c(F)c(F)c(F)c2c1S(=O)(=O)Nc1cccc(C(F)(F)F)c1 yielded an inhibition of -0.74%. CCC(=C/c1sc2ccc3ccccc3c2[n+]1C)/C=C1\Sc2ccc3ccccc3c2N1C was tested, and the inhibition was 17.3% (active). For Nc1ccc2nc3c(=O)[nH]c(=S)[nH]c3nc2c1, the inhibition was 26.7% (active). CCCCCCC(O)(CCN1CCCCC1)c1ccccc1 (centres undefined) gave an inhibition of -1.94%. Work on O=C(COC(=O)c1c2c(nc3ccccc13)/C(=C\c1cccs1)CCC2)Nc1ccccc1Cl yielded an inhibition of -3.13%. Work on CCOc1cccc(NC(=O)C2CCCN(S(=O)(=O)c3ccc(OC)cc3)C2)c1 (centres undefined) yielded an inhibition of 0.1%. In the case of CCCSc1nc2sc3c(c2c(=O)n1-c1ccc(OC)cc1)CCN(C)C3, the inhibition is reported as -1.47%. With Cc1ccc(C(=O)NCC(=O)OCc2nnc(-c3ccccc3)o2)cc1 the inhibition was -0.31%. With Cc1cc(F)ccc1S(=O)(=O)N1CCCOC1CNC(=O)C(=O)NCCC1=CCCCC1 (centres undefined) the inhibition was -1.85%. CCSc1nnc(SCC(=O)NNC(=O)c2ccccc2F)s1 was tested, and the inhibition was -3.43%. Compound CC(NC(=O)COc1ccc(-c2ccccc2)cc1)C1CCCO1 (centres undefined) has an inhibition of -0.53%. With O=C(Nc1ccc(C(=O)N2CCCCC2)cc1)c1cccc([N+](=O)[O-])c1 the inhibition was -1.61%. With Cc1ccnc(NC(=O)CCNS(=O)(=O)c2ccc(C)c(C)c2)c1 the inhibition was -3.48%. Cc1cc(C(=O)N/N=C/c2ccc(O)c([N+](=O)[O-])c2)c(C)n1-c1ccc(F)cc1 was tested, and the inhibition was -0.78%. Cc1cccc(NS(=O)(=O)c2ccc([N+](=O)[O-])cc2)n1 was tested, and the inhibition was -1.07%. For CCOC(=O)CCc1c(C)c2ccc(OCc3nn[nH]n3)c(C)c2oc1=O, the inhibition was -1.75%. With O=C(Nc1ccccc1Cc1ccccc1)c1ccc2c(c1)SC1=NS(=O)(=O)CCN12 the inhibition was -3.52%. CNC(=S)NNC(=O)c1cccn(Cc2ccccc2)c1=O was tested, and the inhibition was -3.24%. In the case of CCN(CC(=O)Nc1ccc(S(=O)(=O)N2CCCC2)cc1)CC(=O)Nc1cccc(OC)c1, the inhibition is reported as 13% (active). CC(C)N(C(=O)Cn1cc(S(=O)(=O)CC(=O)N2CCOCC2)c2ccccc21)C(C)C gave an inhibition of 1.49%. Compound Cc1ccc2c(CC(=O)NCc3cccs3)coc2c1 has an inhibition of -1.74%. COc1ccccc1C(=O)NN1C(=O)C2C3C=CC(O3)C2C1=O (centres undefined) was tested, and the inhibition was -3.22%. For CCCN(CCC)c1nc2c(C)cccn2c(=O)c1/C=C1/SC(=S)N(Cc2ccco2)C1=O, the inhibition was 7.59% (active). COc1ccc(C(O)(C2CCCCC2)C(CN2CCCC2)c2ccccc2)cc1 (centres undefined) gave an inhibition of -0.93%. Compound COc1cccc(OCC(=O)NNC(=O)c2cnccn2)c1 has an inhibition of -3%. In the case of O=C(CN1CCN(c2ccc(O)cc2)CC1)Nc1ccc(-c2ccccc2)cc1, the inhibition is reported as -3.22%. With CCOC(=O)c1csc(NC(=O)Nc2cccc(OC)c2)n1 the inhibition was 15.1% (active). CCOc1ccc(NC(=O)N2CCN(CC)CC2)cc1 showed an inhibition of -1.66%. COc1ccc(C2c3[nH]c4ccccc4c3C[C@H]3C(=O)N(CC(C)C)CC(=O)N23)c(OC)c1 (some centres undefined) was tested, and the inhibition was -2.7%. In the case of O=C(Nc1cccc(F)c1)NC1CCCc2ccccc21 (centres undefined), the inhibition is reported as -1.14%. Work on O=C(Cc1cccs1)Nc1cccc(-c2nc3ccccc3[nH]2)c1 yielded an inhibition of -5.9%. With COc1cccc(NC(=O)Cn2c3ccc(F)cc3c3nc4n(c(=O)c32)CCS4)c1 the inhibition was 7.15% (active). Compound COc1ccc(N2CCN(S(=O)(=O)c3ccc4c(c3)N(C(C)=O)CCO4)CC2)cc1 has an inhibition of -2.08%. For CCCc1cc(=O)oc2c(C)c(OCC(=O)N3CCC(C(=O)O)CC3)ccc12, the inhibition was -2.1%. For O=C(NN1C(=O)C2C3C=CC(O3)C2C1=O)c1ccccc1 (centres undefined), the inhibition was -2.31%. For O=C(NCCCn1ccnc1)C(=O)NCC1OCCN1S(=O)(=O)c1cc(F)ccc1F (centres undefined), the inhibition was 5.52% (active). COc1ccc(/C=C2\SC(=S)N(CCC(=O)Nc3ccccn3)C2=O)cc1OC showed an inhibition of -4.91%. Compound CCCc1cc(C(=O)Nc2ccc(C(=O)OC)cc2)cs1 has an inhibition of -3.3%. With CNc1nc(-c2ccccc2)cc(-c2ccccc2)n1 the inhibition was 2.66%. O=C(NC1CCCC1)C(c1ccco1)N(C(=O)c1ccco1)c1ccc(F)cc1 (centres undefined) gave an inhibition of -2.48%. Work on Cn1cccc1/C=C1\SC(=O)N(CC(=O)Nc2ccc(F)cc2)C1=O yielded an inhibition of -1.78%. In the case of COc1cc(C(=S)N2CCOCC2)cc(OC)c1OC(=O)c1ccc([N+](=O)[O-])cc1[N+](=O)[O-], the inhibition is reported as -5.07%. For Clc1ccc(C2=CSC3=Nc4cccc5cccc(c45)N23)cc1, the inhibition was 5.6% (active). For COc1ccc2c(CC(=O)Nc3nnc(C4CC4)s3)coc2c1, the inhibition was 68.4% (active). In the case of COc1ccc(C(=O)NNC(=O)c2cnccn2)cc1[N+](=O)[O-], the inhibition is reported as 5.35% (active). Work on O=C(c1ccccc1)N1N=C(c2ccccc2O)CC1c1ccc(Br)cc1 (centres undefined) yielded an inhibition of -4.1%. Work on O=C(Nc1ccc([N+](=O)[O-])cc1)C1CC12CCC2 (centres undefined) yielded an inhibition of -0.64%. COc1ccc(Br)cc1/C=N/n1c(C)nnc1C was tested, and the inhibition was -3.22%. With COC(=O)c1cc(C(=O)NC(C)C2CC3CCC2C3)cc([N+](=O)[O-])c1 (centres undefined) the inhibition was -3.23%. Compound CCc1ccc(NC(=O)Cn2nnc(C(=O)NCc3ccc4c(c3)OCO4)c2N)cc1 has an inhibition of 0.66%. CC(=O)c1cc2c(cc1NC(=O)Cn1nc(-c3ccc(F)cc3)ccc1=O)OCO2 was tested, and the inhibition was -1%. CC(=O)Nc1ccccc1Sc1ccc2c3c(cccc13)C(=O)N(c1ccc(C)cc1)C2=O gave an inhibition of -1.41%. Work on C/C(=N\NS(=O)(=O)c1ccc(Br)cc1)c1cccs1 yielded an inhibition of -3.54%. O=C(NCCCN1CCCCCC1)C1CC(=O)N(C2CCCC2)C1 (centres undefined) was tested, and the inhibition was 6.55% (active).
